Hits are enriched below; roughly 0.59% of the tested compounds scored in any of these assays.
OXTR potentiate – human OXTR potentiators, primary screen, fluorescence, CHO-OTR cells, Fluo-8 calcium; Oxytocin receptor (Homo sapiens), P30559; Fluo-8 calcium fluorescence, potentiator mode; 0% = oxytocin EC15, 100% = EC100; activation, % at 3 µM; 0.061% of 320,000 active;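 active = activation above that plate's cutoff, the mean activation of tested compounds plus 3 SD, cut at about 6.6% in these data, passing the limit was not always enough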;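 note: 100% uses oxytocin at 75 nM as the full agonist control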
Target sequence (P30559 whole entry, looked up): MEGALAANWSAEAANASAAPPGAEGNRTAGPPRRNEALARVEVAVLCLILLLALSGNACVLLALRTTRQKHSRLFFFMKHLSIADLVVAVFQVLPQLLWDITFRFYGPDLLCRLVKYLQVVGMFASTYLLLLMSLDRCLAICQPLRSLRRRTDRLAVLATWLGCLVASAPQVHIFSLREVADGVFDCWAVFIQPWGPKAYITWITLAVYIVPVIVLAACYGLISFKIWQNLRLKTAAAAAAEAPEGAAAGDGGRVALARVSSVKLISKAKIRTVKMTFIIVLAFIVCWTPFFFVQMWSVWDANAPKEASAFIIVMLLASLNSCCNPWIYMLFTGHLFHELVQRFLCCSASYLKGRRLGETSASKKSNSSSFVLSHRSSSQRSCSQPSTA
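Material: CHO-OTR cells, human receptor; compound dosing: single dose, 3.0 µM nominal final compound concentration; schedule: 6 min compound pre-incubation at room temperature, 100 s kinetic read; measured by: kinetic Fluo-8 calcium fluorescence; read-out basis: % activation vs EC15 and EC100 oxytocin; controls: EC15 oxytocin alone as 0%, 75 nM oxytocin as 100%; replicates: singlicate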
zfTRPN1 agonist – zebrafish TRPN1 channel agonists, primary screen, cell-based, HEK293, calcium fluorescence | transient receptor potential cation channel N1 (TRPN1/NompC), Danio rerio | HEK293 zebrafish TRPN1-YFP, Fluo-8 calcium fluorescence; 100% = response to 87 µM carbachol | activation, % at 3 µM | 0.18% of 220,000 active | AID 1424, 2008;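 active = activation above its plate's cutoff, the mean activation of test wells on that plate plus 3 SD, cut at about 19% in these data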;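 note: 0% = DMSO alone and 100% = 87 µM carbachol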
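Material: zebrafish TRPN1-YFP in HEK293 cells. Doses: one dose of 3 µM, 0.3% DMSO. Incubation: dye 1 h 37 °C plus 30 min RT. Measured by: intracellular calcium fluorescence with Fluo-8.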
OXTR agonist – human OXTR agonists, primary screen, fluorescence, CHO-OTR cells, Fluo-8 calcium | Oxytocin receptor (Homo sapiens), P30559 | 0.32% of 320,000 active | Fluo-8 calcium fluorescence; normalized: DMSO 0%, oxytocin 100% | activation, % at 3 µM | AID 2435, 2010;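 active = activation above the mean of all tested compounds plus 3 SD, cutoff set per screening run, cut at about 20% in these data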;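 note: peak over basal fluorescence ratio from a 100 s FLIPR kinetic read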
TRPML3 agonist – human TRPML3 channel agonists, primary screen, cell-based, HEK293 TRPML3-YFP, Fluo-8 calcium fluorescence, 3 µM. Mucolipin-3 (Homo sapiens), Q8TDD5. 100% = the carbachol control signal. activation, % at 3 µM. 0.29% of 220,000 active;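 active = activation above its plate's cutoff, the mean activation of the plate's test wells plus 3 SD, cut at about 12% in these data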;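 note: 0% = DMSO only wells and 100% = carbachol wells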
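system = HEK293 cells stably carrying human TRPML3-YFP | doses = one concentration, 3 µM nominal, 0.3% DMSO | timing = dye loading 1 h 37 °C then 30 min ambient, 125 s read | detection = Fluo-8 calcium dye fluorescence, ex 470-495, em 515-575 nm | benchmarks = high control carbachol 87 µM, low control DMSO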
V1aR counter – agonists of human V1a receptor, primary screen, counter-screen for OXTR agonist project, fluorescence, CHO-V1R cells; Vasopressin V1a receptor (Homo sapiens), P37288; activation, % at 3 µM; 0.25% of 320,000 active; Fluo-8 calcium fluorescence, agonist mode; 0% DMSO, 100% 3 nM vasopressin;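 active = activation above the mean activation of all tested compounds plus 3 SD, per screening run, cut at about 20% in these data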;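 note: signal is peak over basal fluorescence ratio across a 100 second FLIPR read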
* hit, by the source's call; nt = no result given.

SMILES	OXTR potentiate	zfTRPN1 agonist	OXTR agonist	TRPML3 agonist	V1aR counter
C=CCN1C(=O)C(CC(=O)O)SC1=Nc1ccc(C(=O)O)cc1 (centres undefined)	-6	2	0	1	1
CC(C)c1ccc(C(=O)COC(=O)C(O)c2ccccc2)cc1 (centres undefined)	-3	nt	-2	nt	-1
COc1ccc(CC(=O)NC(=S)Nc2cccc(CO)c2)cc1	-20	nt	28*	nt	27*
C=CCn1c(SC(C)CC)nc(O)cc1=O (centres undefined)	-32	2	46*	3	30*
COc1ccc(/C=C2/CCc3ccccc3C2=O)cc1CN1CCOCC1	-9	0	-2	-1	0
Nc1oc2ccccc2c1C(=O)Cc1ccccc1O[C@@H]1O[C@H](CO)[C@@H](O)[C@H](O)[C@H]1O	-5	nt	-1	nt	0
C/C(=C1/C(=O)N(c2ccc([N+](=O)[O-])cc2)N=C1c1ccccc1)N(C)C	-13	31*	54*	3	62*
O=C(COC(=O)CNC(=O)C1CCCCC1)Nc1ccccc1Cl	1	nt	0	nt	-1
CC1=CC(=O)c2ccccc2C1=O	-6	2	-1	1	0
COc1ccc(NC(=O)CCN2CCN(S(=O)(=O)c3ccc(F)cc3)CC2)cc1	4	nt	-1	nt	1
COc1ccc(NS(=O)(=O)c2ccc(C(=O)N(C)Cc3ccc(C)o3)cc2)cc1	-11	nt	27*	nt	27*
CC(C)Cn1c(N)c(C(=O)COC(=O)c2cccn2C)c(=O)n(C)c1=O	-7	nt	7	nt	3
CC(=O)c1cccc(N(C(=O)Cn2nnc3ccccc32)C(C(=O)NCC2CCCO2)c2ccc(N3CCOCC3)cc2)c1 (centres undefined)	-5	1	1	0	0
Cc1ccc(S(=O)(=O)N(Cc2ccccc2)Cc2ccco2)cc1	-21	-1	-2	45*	0
Cc1cc2nc3c(=O)[nH]c(=S)[nH]c3nc2cc1NC(=O)C(F)(F)F	-17	nt	55*	nt	80*
Cc1ccc(NC(=O)c2cnccn2)c(C)c1	-8	nt	-1	nt	-1
CC1(C)CC[C@]2(C(=O)O)CC[C@]3(C)C(=CC[C@@H]4[C@@]5(C)CC[C@H](O[C@@H]6O[C@H](C(=O)O)[C@@H](O)[C@H](O[C@@H]7OC[C@H](O)[C@H](O)[C@H]7O)[C@H]6O)C(C)(C)[C@@H]5CC[C@]43C)[C@@H]2C1	-13	nt	56*	nt	108*
COc1ccc(C2SCCN2C(=S)Nc2ccc(Cl)cc2)cc1 (centres undefined)	-13	1	15	0	9
CCN(C[C@H]1N[C@@](C)(C(=O)OC)[C@H]2C(=O)N(C)C(=O)[C@@H]12)S(=O)(=O)c1ccc(OC)cc1	6	nt	3	nt	1
CCCc1nnc(NC(=O)Cn2c(=O)oc3ccccc32)s1	-21	1	8	1	5
CC(NC(=O)COC(=O)c1ccc([N+](=O)[O-])o1)c1ccccc1 (centres undefined)	-1	nt	2	nt	2
COc1ccc(CNC[C@@H](CCCCN(C)Cc2ccc(OC)cc2)N2C[C@H](c3ccccc3)N(CCc3ccc(Cl)c(Cl)c3)C(=O)C2=O)cc1	-16	1	29*	1	58*
CC[C@H](C)[C@H](NC(=O)[C@H](Cc1ccc(O)cc1)NC(=O)[C@@H](N)C(C)C)C(=O)N[C@@H](Cc1cnc[nH]1)C(=O)N1CCC[C@H]1C(=O)N[C@@H](Cc1ccccc1)C(=O)O	-25	0	72*	2	25*
CN1CCC(Oc2ccc(Sc3ccccc3)cc2)CC1	-9	5	22*	3	11
O=C(NCC(c1ccco1)N1CCCCC1)c1ccc([N+](=O)[O-])s1 (centres undefined)	-5	nt	0	nt	0
SMILES	OXTR potentiate	zfTRPN1 agonist	OXTR agonist	TRPML3 agonist	V1aR counter
CC(=O)Oc1ccc(C(=O)Cc2ccc3ccccc3n2)c(O)c1C	2	2	2	1	3
O=C1/C(=C\c2c(NCCOCCO)nc3ccccn3c2=O)SC(=S)N1Cc1ccco1	-27	nt	40*	nt	56*
Cc1ccc(N2C(=O)c3cccc4c(N)ccc(c34)C2=O)c2cccnc12	-34	182*	133*	28*	139*
O=C(Cn1nnc(-c2ccccc2NC(=O)c2ccccc2F)n1)NC1CCCC1	1	1	47*	0	49*
Nc1ccc2c(c1)Cc1cc([N+](=O)[O-])ccc1-2	-13	13	22*	15*	31*
CCCC(=O)Nc1ccc(C(=O)NNC(=S)NC(=O)c2cccs2)cc1	-3	-2	-2	-1	-1
CCOC(=O)c1c(CSC(=N)N)n(-c2ccc(C)cc2)c2cc(Br)c(OC(C)=O)cc12	-23	6	32*	2	22*
O=C(Nc1ccccc1)Nc1ncc([N+](=O)[O-])s1	nt	22*	nt	17*	nt
N=C1/C(=C\c2coc3ccccc3c2=O)C(=O)N=C2SC(c3ccncc3)=NN12	-8	61*	92*	34*	98*
Cn1cccc1/C=N/n1c(-c2ccc(Cl)cc2Cl)n[nH]c1=S	-23	12	26*	7	21*
O=C(OCC(=O)N(CCc1ccccc1)Cc1ccccc1)c1ccccc1NCCO	-15	nt	0	nt	1
COC(=O)c1cccc(NC(=O)Nc2ccc(Cl)cc2)c1	-20	21*	14	7	14
C=CCN1C(c2cccc(C(F)(F)F)c2)=CS/C1=C(/C#N)c1nnc(N2CCOCC2)n1-c1ccccc1	-7	22*	-2	61*	0
CCOc1ccc(-c2c(C(=O)N/N=C/c3ccc(C)cc3)nnn2-c2nonc2N)cc1	9	2	16	6	15
O=C(NCc1ccccc1F)C1CCCN1C(=O)Nc1ccc(Cl)cc1 (centres undefined)	-14	nt	-1	nt	0
CCN(CC)c1ccc2cc(C=O)c(=O)oc2c1	-24	39*	110*	19*	88*
COc1cc(C2Nc3ccc4ccccc4c3C3=C2C(=O)CC(C)(C)C3)ccc1OC(C)C(=O)O (centres undefined)	-13	nt	-1	nt	0
CC(C)Cc1ccc(C(C)C(=O)Nc2ccc(O)cc2)cc1 (centres undefined)	-20	45*	50*	22*	44*
O=C(Cc1ccsc1)NCC(=O)Nc1ccccc1Br	7	nt	0	nt	1
O[C@@H]1CN(C2CCCCC2)CC[C@H]1N1CCN(CCc2ccccc2)CC1	-14	nt	0	nt	0
Cc1ccc(S(=O)(=O)NCCC(=O)NNC(=O)COc2ccccc2Cl)cc1C	-5	nt	-1	nt	0

Screening results as filed in PubChem.
